Assay outcomes (PubChem BioAssay)
APOBEC3A inh = human APOBEC3A DNA deaminase inhibition; P31941; 0.41% of 330,000 active; AID 493011; recombinant A3A, FAM/TAMRA ssDNA deamination fluorescence; inhibition, % at 20 µM;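 active = at least 40% inhibition at 20 µM here, with at most 30% in a related deaminase screen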;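 note: plate controls were A3A with DMSO for no effect and wells lacking A3A enzyme for full effect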
Target sequence (P31941 whole entry, looked up): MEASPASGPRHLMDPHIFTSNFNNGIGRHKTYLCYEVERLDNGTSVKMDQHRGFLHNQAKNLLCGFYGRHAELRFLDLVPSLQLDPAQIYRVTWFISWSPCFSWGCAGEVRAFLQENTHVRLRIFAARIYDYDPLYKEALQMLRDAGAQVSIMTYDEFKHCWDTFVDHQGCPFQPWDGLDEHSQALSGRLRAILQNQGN
ASAP1 inh = ASAP1 ArfGAP inhibition. inhibition, % at 16.5 µM. ASAP1-stimulated ARF1 GTP hydrolysis, GDP FP detection. Q9ULH1. 0.19% of 360,000 active; in the data active = inhibition above about 25%;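 note: 0% = vehicle with enzyme and substrate and 100% = no enzyme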
Target sequence (Q9ULH1 325-724 limits assumed): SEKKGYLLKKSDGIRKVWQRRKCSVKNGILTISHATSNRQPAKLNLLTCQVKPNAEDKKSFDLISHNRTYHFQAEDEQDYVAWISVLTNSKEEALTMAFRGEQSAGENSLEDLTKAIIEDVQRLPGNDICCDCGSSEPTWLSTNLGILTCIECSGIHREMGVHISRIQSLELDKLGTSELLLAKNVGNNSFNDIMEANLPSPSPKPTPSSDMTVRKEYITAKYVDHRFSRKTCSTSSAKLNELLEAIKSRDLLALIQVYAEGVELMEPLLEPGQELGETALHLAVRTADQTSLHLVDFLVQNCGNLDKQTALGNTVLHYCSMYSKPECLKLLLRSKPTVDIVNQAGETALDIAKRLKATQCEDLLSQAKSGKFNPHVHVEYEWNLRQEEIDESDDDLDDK
ARFGAP1 inhibitor = inhibits rat ARF GTPase activating protein 1 | Arfgap1-stimulated ARF1 GTP hydrolysis, GDP FP detection | inhibition, % at 16.5 µM | 0.26% of 360,000 active | AID 651572;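 active = inhibition above a per-plate limit, mean inhibition of low control wells plus 3 SD, cut at about 25% in these data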;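 note: 0% = DMSO wells with enzyme and 100% = wells lacking Arfgap1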
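system = rat Arfgap1 catalytic domain, aa 1-136 | technique = FP, GDP Alexa 633 tracer displaced from anti-GDP antibody, 620/688 nm | compound = one concentration, 16.5 µM, DMSO 1.26% | medium = HEPES-based buffer, pH 7.5 | timing = compound-enzyme preincubation 20 min, reaction 120 min, detection 60 min, 25 °C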
C2C12 statin = suppression of simvastatin myotoxicity | rescue of ATP level, % at 7.49 µM | 0.78% of 330,000 active | C2C12 myotubes + simvastatin, ATP luminescence, 48 h; scaled: DMSO 0, geranylgeraniol control 100 | AID 602340;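 active = mean ATP rescue above about 67%, or every replicate alone reaching that limit, limit read from the data, passing the limit was not always enough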;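 note: myotubes were challenged with 10 µM simvastatin during compound exposure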
Mot1-301 SUMO = inhibitors of SUMOylation pathway: yeast Mot1-301 growth rescue; growth rescue, % at 18.8 µM; AID 2716; 1% of 320,000 active; S. cerevisiae Mot1-301 growth rescue, ATP luminescence, 38.5C; percent above DMSO median, 100 means doubled;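 active = every valid replicate shows activation above 250% relative to neutral control wells; inactive = the rest, any valid replicate at or below 250%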;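 note: OY570 slx delta 5 strain wells were the positive control but not used for scaling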
A3G deaminase = inhibitors of human APOBEC3G DNA deaminase. Q9HC16. recombinant A3G, ssDNA deamination FAM/TAMRA fluorescence. inhibition, % at 20 µM. 0.28% of 330,000 active;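 active = inhibition of at least 40% at 20 µM, with no more than 30% in the related APOBEC3A deaminase screen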;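 note: plate controls were DMSO wells with A3G for no effect and wells lacking A3G enzyme for full effect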
The depositor's hits bear a star; . = no result shown; ! = not active in a repeat. In the library only some 2.1% were active in any assay of this set; here they are far more common.

SMILES	APOBEC3A inh	ASAP1 inh	ARFGAP1 inhibitor	C2C12 statin	Mot1-301 SUMO	A3G deaminase
CCCCSc1nc(C)cc(SCC(=O)N/N=C/c2cccc(OC)c2O)n1	2.6	-2.1	4.3	126.3*	18.3	4.4
CCc1nc2c(c(=O)[nH]1)C1(CCCC1)Cc1ccccc1-2	6.4	-2.6	-1.7	-31.8	-10.9	3.0
CC(=O)Nc1cccc(NC(=S)Nc2cccc(Cl)c2Cl)c1	2.6	0.4	2.3	.	-14.4	-16.7
O=C(Cc1cccs1)Nc1nc(-c2ccccc2)cs1	-0.2	11.4	8.3	-7.6	.	-5.7
CCSc1nnc(NC(=O)c2c(-c3ccccc3Cl)noc2C)s1	3.3	-4.9	-4.0	126.0*	119.2	0.1
Cc1ccc(NC(=O)c2nc[nH]c2C(=O)N2CCc3ccccc3C2)cc1	-5.7	-2.5	9.2	-12.8	-10.5	-8.4
CC(=O)N(C)C[C@H]1Oc2cc(C#Cc3ccc(F)cc3)ccc2S(=O)(=O)N([C@@H](C)CO)C[C@H]1C	.	.	.	1.4	.	.
CO[C@@H]1CN(C)C(=O)c2ccc(NC(=O)Nc3ccccc3Cl)cc2OC[C@@H](C)N(C)C[C@H]1C	.	.	.	15.3	.	.
O=C1CN(C(=O)COC(=O)CCSc2ccccc2Cl)c2ccccc2N1	-3.6	-2.2	-4.2	106.1*	-1.6	-4.9
CC(=O)Nc1ccccc1C(=O)C(=O)Nc1cccc(C(=O)NCC2CCCO2)c1 (stereo not given)	-3.9	-2.4	-6.8	.	-0.6	-8.5
CNC[C@@H]1OCCCC[C@H](C)Oc2ccc(NC(=O)Nc3cccc4ccccc34)cc2C(=O)N([C@H](C)CO)C[C@@H]1C	.	.	.	-5.1	.	.
CC1(C)C2(C#N)C(N)=NC3(OCCO3)C12C#N (stereo not given)	-1.8	-0.9	-0.1	-1.8	9.3	-2.4
CC(c1nc2ccccc2c(=O)[nH]1)N1CCOCC1 (stereo not given)	-1.6	0.6	-2.4	0.1	9.0	-1.8
CC(C)N1C(=O)CCC1C(=O)N1CCC(Cc2ccccc2)CC1 (stereo not given)	-2.2	-0.2	13.6	131.6*	6.6	-13.6
CSc1nc2nc3c(c(=O)n2[nH]1)CCCC3	-4.6	10.1	5.8	119.4*	-0.8	-5.6
CCOC(=O)C1CCN(C=Nc2cc(C)on2)CC1	-0.3	3.8	-8.9	147.2*	-20.1	2.0
CC(=O)OC[C@]12CC[C@H]3[C@@](C)(CC[C@H]4C(C)(C)CCC[C@]34C)[C@@H]1C[C@@H](C1=CC(=O)O[C@@H]1OC(C)=O)O2	-0.8	.	.	.	232.1	-0.8
C[C@H](CO)N1C[C@H](C)[C@H](CN(C)Cc2ccc(C(F)(F)F)cc2)Oc2ccc(NS(=O)(=O)c3cccs3)cc2CC1=O	.	.	.	4.0	.	.
O=C(COc1ccc2cc(-c3ccccc3)c(=O)oc2c1)NCC1CCC(C(=O)O)CC1 (stereo not given)	-3.7	10.1	3.1	4.7	988.0*	-7.2
C[C@@H](NC(=O)C[C@H]1CC[C@H](NC(=O)Cc2ccccn2)[C@H](CO)O1)c1ccccc1	.	.	.	-5.2	.	.
CCC(C)(C)n1nnnc1C(c1ccc2ncccc2c1)N1CCN(c2nc3ccccc3s2)CC1 (stereo not given)	-1.8	-6.9	3.8	-25.3	-13.3	-0.6
CC(C)NC(=O)Nc1ccc2c(c1)C(=O)N([C@H](C)CO)C[C@@H](C)[C@H](CN(C)C)O2	.	.	.	-21.1	.	.
COC(=O)CCC(=O)Nc1nc(-c2ccccc2)cs1	-1.2	0.6	10.6	-7.3	333.9*	-5.4
CCOC(=O)c1c(C)[nH]c(C)c1C(=O)CSc1nc2ccccc2[nH]1	0.7	-20.7	11.2	.	452.6*	-5.9
O=C(CCCN1CCC(O)(c2ccc(Cl)cc2)CC1)c1ccc(F)cc1	-2.1	12.4	13.6	3.5	588.2*!	-2.3
SMILES	APOBEC3A inh	ASAP1 inh	ARFGAP1 inhibitor	C2C12 statin	Mot1-301 SUMO	A3G deaminase
CC(C)[C@H](C)NC(=O)N(C)C[C@H]1OCc2ccccc2-c2c(n(C)c3ccccc23)C(=O)N([C@H](C)CO)C[C@H]1C	.	.	.	-8.0	.	.
Nc1nnc(SCC(=O)Nc2ccc(N3CCOCC3)c(Cl)c2)s1	-1.8	1.8	13.6	-53.6	10.3	2.6
COc1ccc(-c2csc(C(C)(O)c3ccccc3)n2)cc1OC (stereo not given)	.	7.5	-3.1	112.4*	.	.
COc1ccc(S(=O)(=O)Nc2cccc3c2O[C@H](CN(C)C)[C@@H](C)CN([C@H](C)CO)C3=O)cc1	-3.6	-5.0	-14.6	127.1*!	-2.8	-7.2
O=C(C[C@H]1CC[C@@H]2[C@H](COC[C@H](O)CN2Cc2cc(F)ccc2F)O1)N[C@@H]1CCN(Cc2ccccc2)C1	.	.	.	-12.6	.	.
COc1ccc(C2C(Oc3ccccc3)C(=O)N2c2cc(C)ccc2C)cc1OC (stereo not given)	-2.3	13.9	-2.8	73.0*	-21.6	-5.1
CS(=O)(=O)Nc1ccc(C(=O)N2CCN(c3ccccc3)CC2)cc1	1.0	-4.1	-8.1	115.0*	2.7	-7.3
O=C(C[C@H]1CC[C@H](NC(=O)NC2CCCCC2)[C@@H](CO)O1)NCc1ccc(F)cc1	.	.	.	4.1	.	.
CC(=O)N1C=CN(C(C)=O)C(c2cn(C)c3ccccc23)C1c1cn(C)c2ccccc12 (stereo not given)	-0.1	8.8	6.1	115.0*	-2.3	-4.6
CCc1ccc(S(=O)(=O)Nc2ccc(-c3nc4cccnc4s3)cc2)s1	-0.9	-11.0	-10.3	2.6	8.9	-2.9
C[C@H](O)C#Cc1ccc([C@@H]2[C@@H](CO)N3CCCCN(C(=O)c4ccncc4)C[C@H]23)cc1	.	.	.	-13.1	.	.
COCCN1C(=O)c2ccc(C(=O)Nc3nccs3)cc2C1=O	-0.4	3.2	-0.3	-7.5	23.1	-8.0
CSc1ccc(CCNS(=O)(=O)c2csc(C(N)=O)c2)cc1	-4.3	-4.2	-13.9	90.5*	0.9	-2.1
CN(C)/C=C(\C=O)c1ncc(C(F)(F)F)cc1Cl	0.4	0.9	-7.4	.	904.6*	-2.9
COCCc1nnc(NC(=O)Cc2ccccc2)s1	-1.8	-1.4	10.8	88.5*	-4.3	-1.9
CCCn1c(SCC(=O)Nc2ccc(OCC)cc2)nnc1C(C)C	0.9	-5.3	-5.6	.	344.5*	-0.8
COc1ccccc1C1(CC(=O)N2CCOCC2)CCOC(C(C)C)C1 (stereo not given)	-6.4	-7.0	0.3	0.4	569.6*	-5.8
C[C@H](CO)N1C[C@H](C)[C@@H](CN(C)C(=O)Nc2cccc3ccccc23)OCCCC[C@H](C)Oc2ccc(NS(=O)(=O)c3cccs3)cc2C1=O	.	.	.	12.2	.	.
COCCNC(=O)CCSc1nc(-c2ccc(OC)cc2)cc(C(F)(F)F)n1	-2.7	-5.8	4.1	86.6*	42.9	-7.3
CCCNC(=O)N1[C@H](CNC(=O)c2ccccc2)[C@@H](c2ccccc2)[C@@H]1CO	.	.	.	10.6	.	.
CC1(C)CC(=O)C(C=NCCN2CCN(C(=S)Nc3ccc(F)cc3)CC2)=C(O)C1	-7.2	8.1	6.6	65.1*	-11.1	-5.5
O=C(CSc1nc2c(sc3ccccc32)c(=O)n1Cc1ccco1)NCC1CCCO1 (stereo not given)	0.0	9.5	5.5	94.7*	13.4	-0.7
